Test results from ChEMBL document CHEMBL3132746, “Development of CBAP-BPyne, a probe for γ-secretase and presenilinase” (Medchemcomm, 2014).
Active and inactive are the calls of the source. No cut-off for these calls is given here.

Experiments:
Gamma-secretase [1] = experiment: Inhibition of gamma-secretase (unknown origin) expressed in CHO cells transfected with APP assessed as amyloid-beta42 production by cell based assay; set-up: species or system Homo sapiens
[2] = target: Presenilin-1 (Homo sapiens) (UniProt P49768); experiment: Inhibition of PS1 PSase activity in human HeLa cells assessed as accumulation of full length protein at 1 to 10 uM after 4 days by Western blot analysis; format: cell-based
In short: (§1)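 HeLa cells treated 4 days at 1, 3 or 10 µM, with DMSO vehicle as control. Lysis in RIPA buffer; 15 µg lysate run on 12% Bis-Tris gel in MES buffer. Western blot with anti PS1-NTF antibody, scoring full-length PS1 and PS1-NTF bands.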

Gamma-secretase [3] = experiment: Inhibition of gamma-secretase (unknown origin) using Notch1 substrate assessed as Notch1-NICD production; format: protein-complex assay, Homo sapiens
[4] = target: Presenilin-1 (Homo sapiens) (UniProt P49768); experiment: Binding affinity to PS1-CTF in human HeLa cell membrane by photolabelling assay; format: cell membranes
In short: (§2)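 Photolabelling: 600 µg HeLa cell membrane diluted in PBS, preincubated with 2 µM CBAP or vehicle for 15 min at 37 °C. Then 20 nM probe for 1 h at 37 °C and UV irradiation (350 nm) for 45 min. Membranes pelleted and clicked to biotin azide (1 h, RT). Streptavidin pull-down overnight at 4 °C, biotin elution, Western blot with the relevant subunit antibody.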

[5] = target: Gamma-secretase subunit PEN-2 (Homo sapiens) (UniProt Q9NZ42); experiment: Binding affinity to Pen-2 in human HeLa cell membrane by photolabelling assay; format: cell membranes; in short: as §2
Nicastrin (Homo sapiens) = Nicastrin (Homo sapiens) (UniProt Q92542); experiment: Binding affinity to nicastrin in human HeLa cell membrane by photolabelling assay; format: cell membranes; in short: as §2
HeLa [6] = experiment: Binding affinity to Signal peptide peptidase in human HeLa cell membrane by photolabelling assay; format: cell membranes; in short: as §2
HeLa [7] = experiment: Binding affinity to Aph-1 in human HeLa cell membrane by photolabelling assay; format: cell membranes; in short: as §2
[8] = target: Presenilin-1 (Homo sapiens) (UniProt P49768); experiment: Binding affinity to PS1-NTF in human HeLa cell membrane by photolabelling assay; format: cell membranes; in short: as §2
Gamma-secretase [9] = experiment: Inhibition of gamma-secretase (unknown origin) using APP substrate assessed as amyloid-beta40 production; format: protein-complex assay, Homo sapiens
[10] = target: Presenilin-1 (Homo sapiens) (UniProt P49768); experiment: Inhibition of PS1 PSase activity in human HeLa cells assessed as complete depletion of PS1-NTF protein at 1 to 10 uM after 4 days by Western blot analysis relative to control; format: cell-based; in short: as §1

Chain of Nicastrin (Homo sapiens) (Q92542 whole entry): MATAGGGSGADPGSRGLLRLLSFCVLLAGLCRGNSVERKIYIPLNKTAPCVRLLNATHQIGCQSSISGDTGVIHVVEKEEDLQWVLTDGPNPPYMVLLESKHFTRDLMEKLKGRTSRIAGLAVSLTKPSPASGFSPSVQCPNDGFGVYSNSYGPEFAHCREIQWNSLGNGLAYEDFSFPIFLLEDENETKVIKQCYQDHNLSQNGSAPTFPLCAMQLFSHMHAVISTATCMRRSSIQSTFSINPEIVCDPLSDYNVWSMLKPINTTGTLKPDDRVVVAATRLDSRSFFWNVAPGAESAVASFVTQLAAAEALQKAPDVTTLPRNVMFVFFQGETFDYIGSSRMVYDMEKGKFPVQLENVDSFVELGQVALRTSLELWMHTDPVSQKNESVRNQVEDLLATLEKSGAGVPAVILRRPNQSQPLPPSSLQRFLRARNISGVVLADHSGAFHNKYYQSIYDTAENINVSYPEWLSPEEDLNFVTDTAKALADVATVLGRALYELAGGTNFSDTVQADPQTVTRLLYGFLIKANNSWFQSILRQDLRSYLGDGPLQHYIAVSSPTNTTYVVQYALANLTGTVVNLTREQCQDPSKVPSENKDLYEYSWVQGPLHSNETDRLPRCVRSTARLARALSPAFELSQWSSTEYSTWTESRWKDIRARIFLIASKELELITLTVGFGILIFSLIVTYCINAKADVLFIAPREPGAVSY
Chain of Gamma-secretase subunit PEN-2 (Homo sapiens) (Q9NZ42 whole entry): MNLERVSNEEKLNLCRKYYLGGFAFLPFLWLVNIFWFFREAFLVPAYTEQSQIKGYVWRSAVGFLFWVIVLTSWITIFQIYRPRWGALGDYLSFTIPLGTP

Question: What does the source list for `C#CCOc1ccc(C(=O)c2ccc(C(=O)N[C@@H](Cc3ccccc3)[C@H](O)C[C@@H](Cc3ccccc3)C(=O)N[C@@H](C)C(=O)N[C@@H]3N=C(C4CCCCC4)c4ccccc4NC3=O)cc2)cc1`?
Answer: IC50 (Gamma-secretase [1]): 20 nM; inhibition [2]: Active; IC50 (Gamma-secretase [3]): 1 nM; Activity [4]: inactive; Activity [5]: inactive; Activity (Nicastrin (Homo sapiens)): inactive; Activity (HeLa [6]): Active; Activity (HeLa [7]): inactive; Activity [8]: Active; IC50 (Gamma-secretase [9]): 0.91 nM

Question: With `C[C@H](NC(=O)[C@H](Cc1ccccc1)C[C@@H](O)[C@H](Cc1ccccc1)NC(=O)OC(C)(C)C)C(=O)N[C@@H]1N=C(C2CCCCC2)c2ccccc2NC1=O` as the molecule, how does the IC50 (Gamma-secretase [1]) read?
Answer: 28 nM

Question: And the inhibition [2]?
Answer: Active

Question: And the IC50 (Gamma-secretase [3])?
Answer: 0.56 nM

Question: And the Activity [4]?
Answer: inactive

Question: And the Activity [5]?
Answer: inactive

Question: What about the Activity (Nicastrin (Homo sapiens)) of the same molecule?
Answer: inactive

Question: What about the Activity (HeLa [6]) of the same molecule?
Answer: Active

Question: And the Activity (HeLa [7])?
Answer: inactive

Question: What about the Activity [8] of the same molecule?
Answer: Active

Question: And the IC50 (Gamma-secretase [9])?
Answer: 0.7 nM

Question: And the inhibition [10]?
Answer: Active

Question: Which inhibition [2] does the source give for `CC(C)C[C@H](NC(=O)[C@H](Cc1ccccc1)C[C@@H](O)[C@H](Cc1ccccc1)NC(=O)OC(C)(C)C)C(=O)N[C@@H](Cc1ccccc1)C(N)=O` here?
Answer: inactive
